Reference: ChEMBL document CHEMBL3259777, “The cannabinoid acids, analogs and endogenous counterparts” (Bioorg Med Chem, 2014)

Key:
[1] = Antiinflammatory activity in LPS-induced mouse […] cells assessed as PGJ2 synthesis at 10 uM relative to control; assay type: functional, RAW264.7
[2] = Drug metabolism in cynomolgus monkey hepatocytes assessed as parent compound remaining after 2 hrs; assay type: ADME, cell-based, Hepatocyte; conditions: read-out: Stability
[3] = Plasma concentration in patient at 20 mg, po after 2 hrs; assay type: ADME, organism-based; conditions: human
Summary of the method: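 Single oral 20 mg dose in humans. Plasma sampled two hours post-dose, reported as mean ± R.S.D., n=9; glucuronide measured as well.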

[4] = Induction of LXA4 production in HFLS cells at 1 to 30 uM incubated for 1 hr followed by TNF-alpha challenge for 18 hrs by ELISA relative to control; assay type: functional, Homo sapiens
[5] = Drug metabolism in rat hepatocytes assessed as parent compound remaining after 2 hrs; assay type: ADME, cell-based, Hepatocyte; conditions: read-out: Stability
[6] = Inhibition of MMP-3 release in TNF alpha-induced HFLS cells at 10 uM; assay type: functional; conditions: Homo sapiens
Mus musculus [7] = experiment: Antiinflammatory activity in mouse assessed as reduction of IL-1beta/TNF-alpha-induced leukocyte count in air pouches at 0.2 mg/kg/day; assay type: functional; set-up: scale not given: the % may be the effect or the level left
Summary of the method: (§1)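 Mouse acute inflammation: IL-1β and TNFα injected into air pouches formed on the back. Drug dosed daily, and leukocytes counted in pouch exudates.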

Rattus norvegicus [8] = experiment: Analgesic activity in rat assessed as reversal of mechanical hyperalgesia at 0.1 to 1 mg/kg, po; assay type: functional; conditions: dose mg/kg 0.1-1
Mus musculus [9] = experiment: Antiinflammatory activity in mouse assessed as adhering leukocytes at 1 mg/kg, po after 6 hrs relative to vehicle-treated control; assay type: functional
Summary of the method: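 Given orally in oil over 0.01 to 1.0 mg/kg. Peritoneal cells collected from mice 6 hours after dosing and cultured 18-20 hours before leukocyte adhesion was measured. Compared with vehicle-dosed mice.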

Blood [10] = experiment: Induction of LXA4 production in human blood at 25 uM after 1 hr in presence of 12/15 LOX inhibitor baicalein relative to control; assay type: functional
Mus musculus [11] = experiment: Reduction of cell invasion to peritoneum in zymosan-A-induced FVB mouse peritonitis model at 1.5 mg/kg, iv by mass spectrometry; assay type: functional; set-up: scale not given: the % may be the effect or the level left
Mus musculus [12] = experiment: Antiinflammatory activity in mouse assessed as reduction of IL-1beta/TNF-alpha-induced leukocyte count in air pouches at 0.1 mg/kg/day; assay type: functional; set-up: scale not given: the % may be the effect or the level left; summary of the method: as §1
Rattus norvegicus [13] = experiment: Reversal of PAF-induced allodynia in ip dosed rat after 40 to 60 mins by paw withdrawal test; assay type: functional
Summary of the method: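 Rat tonic inflammatory pain model with platelet-activating factor injected into the hind paw. Doses of 3, 4.5, 6.8, 10.1 and 15.2 mg/kg given i.p. Paw withdrawal threshold to mechanical pressure read 40-60 min post-drug. Approximate ED-50 estimated from the dose-response curve for reversal of PAF-induced allodynia.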

Mus musculus [14] = experiment: Induction of LXA4 production in zymosan-A-induced FVB mouse peritonitis model at 1.5 mg/kg, iv by mass spectrometry relative to control; assay type: functional
[15] = Drug metabolism in dog hepatocytes assessed as parent compound remaining after 2 hrs; assay type: ADME, cell-based, Canis lupus familiaris, Hepatocyte; conditions: read-out: Stability
Blood [16] = experiment: Induction of LXA4 production in human blood at 1 to 30 uM incubated for 5 hrs by ELISA; assay type: functional
Cannabinoid receptor 1 = Cannabinoid receptor 1 (Homo sapiens, UniProt P21554); experiment: Binding affinity to CB1 receptor (unknown origin)
[17] = Drug metabolism in human hepatocytes assessed as parent compound remaining after 2 hrs; assay type: ADME, cell-based, Hepatocyte; conditions: read-out: Stability
RAW [18] = experiment: Antiinflammatory activity in mouse RAW cells assessed as arachidonic acid release at 24 uM after 1 hr by liquid scintillation counting analysis in presence of [14C]-arachidonic acid relative to control; assay type: functional
Summary of the method: (§2)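 RAW cells labelled 2 hr with 14C-arachidonic acid, then medium changed to RPMI + 0.1% BSA. Cells treated 1 hr with non-radioactive test agent added in 10 µl DMSO; DMSO alone as control. Release counted by LSC on a 0.1 ml medium aliquot, expressed as treated/control, means ± SD.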

Mus musculus [19] = experiment: Antiinflammatory activity in mouse peritonitis model assessed as reduction of pro-inflammatory cell migration into peritoneal cavity at 0.3 mg/kg, po; assay type: functional; set-up: scale not given: the % may be the effect or the level left
Summary of the method: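 Mouse peritonitis induced by thioglycollate challenge. Compound given orally, and migration of pro-inflammatory cells into the peritoneal cavity quantified.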

RAW [20] = experiment: Antiinflammatory activity in mouse RAW cells assessed as arachidonic acid release at 3 uM after 1 hr by liquid scintillation counting analysis in presence of [14C]-arachidonic acid relative to control; assay type: functional; summary of the method: as §2
RAW [21] = experiment: Antiinflammatory activity in mouse RAW cells assessed as arachidonic acid release at 12 uM after 1 hr by liquid scintillation counting analysis in presence of [14C]-arachidonic acid relative to control; assay type: functional; summary of the method: as §2
RAW [22] = experiment: Antiinflammatory activity in mouse RAW cells assessed as arachidonic acid release at 6 uM after 1 hr by liquid scintillation counting analysis in presence of [14C]-arachidonic acid relative to control; assay type: functional; summary of the method: as §2
[23] = Antiinflammatory activity in LPS-induced mouse […] cells assessed as PGJ2 synthesis at 3 uM relative to control; assay type: functional, RAW264.7
[24] = Antiinflammatory activity in LPS-induced mouse […] cells assessed as PGJ2 synthesis at 3 uM in presence of polyclonal antiGPR18 relative to control; assay type: functional, RAW264.7
RAW [25] = experiment: Antiinflammatory activity in mouse RAW cells assessed as arachidonic acid release at 1.5 uM after 1 hr by liquid scintillation counting analysis in presence of [14C]-arachidonic acid relative to control; assay type: functional; summary of the method: as §2
Mus musculus [26] = species: Mus musculus; experiment: Stimulation of phospholipase A2 in mouse brain synaptosomes using [1-14C]phosphotidylcholine as substrate assessed as arachidonic acid release relative to control; assay type: subcellular

Chain of Cannabinoid receptor 1 (P21554 whole entry): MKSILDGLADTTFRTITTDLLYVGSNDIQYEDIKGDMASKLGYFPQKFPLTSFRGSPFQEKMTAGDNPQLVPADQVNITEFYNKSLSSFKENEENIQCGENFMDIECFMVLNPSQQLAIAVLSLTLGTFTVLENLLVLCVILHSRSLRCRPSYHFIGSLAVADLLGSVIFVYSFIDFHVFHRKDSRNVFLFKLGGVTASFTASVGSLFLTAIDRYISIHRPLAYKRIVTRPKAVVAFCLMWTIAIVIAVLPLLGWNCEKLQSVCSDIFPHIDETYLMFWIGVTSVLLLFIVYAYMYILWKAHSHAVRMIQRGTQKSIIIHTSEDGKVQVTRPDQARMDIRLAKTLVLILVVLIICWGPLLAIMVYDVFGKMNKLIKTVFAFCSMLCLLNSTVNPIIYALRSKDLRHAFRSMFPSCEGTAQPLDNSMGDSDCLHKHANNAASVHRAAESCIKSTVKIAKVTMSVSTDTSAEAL

Compound: CCCCC/C=C\C/C=C\C/C=C\C/C=C\CCCC(=O)N[C@@H](C)C(=O)O
- Activity [1]: 212%

Compound: CCCCC/C=C\C/C=C\C/C=C\C/C=C\CCCC(=O)NC(C)(C)C(=O)O
- Activity [1]: 220%

Compound: CCCCCCC(C)(C)c1cc(O)c2c(c1)OC(C)(C)[C@@H]1CC=C(C(=O)O)C[C@@H]21 [LENABASUM]
- remaining at 2 h [2]: 86%
- concentration at 2 h [3]: 599 ng/mL
- Ratio [4]: 2
- remaining at 2 h [5]: 103%
- inhibition at 10 µM [6]: 88%
- Activity (Mus musculus [7]): 65.5%
- Activity (Rattus norvegicus [8]): <=60%
- Activity (Mus musculus [9]): 24%
- Activity (Blood [10]): >90%
- Activity (Mus musculus [11]): 75%
- Activity (Mus musculus [12]): 42.3%
- ED50 (Rattus norvegicus [13]): 4.2 mg/kg
- Ratio (Mus musculus [14]): 7
- remaining at 2 h [15]: 90%
- Ratio (Blood [16]): 2
- Ki (Cannabinoid receptor 1): 5.7 nM
- remaining at 2 h [17]: 83%

Compound: CCCCC/C=C\C/C=C\C/C=C\CCCCC(=O)NCC(=O)O
- Activity [1]: 203%

Compound: CCCCCCCC/C=C\CCCCCCCC(=O)NC(C)(C)C(=O)O
- Activity [1]: 118%

Compound: CCCCCCCCCCCCCCCC(=O)NCC(=O)O [PALMITOYL GLYCINE]
- Activity [1]: 100%

Compound: CCCCC/C=C\C/C=C\C/C=C\C/C=C\CCCC(=O)NCC(=O)O [ARACHIDONOYL GLYCINE]
- Activity [1]: 213%
- T/C (RAW [18]): 2.95
- Activity (Mus musculus [19]): 60%
- T/C (RAW [20]): 1.2
- T/C (RAW [21]): 1.85
- T/C (RAW [22]): 1.4
- Activity [23]: 100%
- Activity [24]: 50%
- T/C (RAW [25]): 1

Compound: CCCCCc1cc(O)c2c(c1)OC(C)(C)[C@@H]1CCC(C(=O)O)=C[C@@H]21
- Activity (Mus musculus [26]): 20%
